We go through 13 compounds from ChEMBL document CHEMBL4052675, “Synthesis, biological evaluation and molecular modeling of imidazo[1,2-a]pyridine derivatives as potent antitubulin agents” (Bioorg Med Chem, 2017).

One assay concerns SMMC-7721. The assay can be described thus: Cytotoxicity against human SMMC7721 cells after 72 hrs by MTT assay. Format: functional, cell-based. The following applies: SMMC-7721, 72 h. The method in brief: (§1)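 Cells grown in MEM with 10% FBS; about 4×10^3 cells per well, preincubated 24 h at 37 °C in 5% CO₂, then exposed to compounds for 72 h. MTT at a […] added for 4 h at 37 °C. Formazan dissolved in DMSO; absorbance read at 492 nm against 630 nm reference. Three runs per line; IC50 reported as mean ± SD.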
(In general: Tetrazolium assays rely on reduction of a dye to a coloured formazan, in cell work by metabolically active cells.)
On to `N#Cc1c(-c2ccc(F)cc2Cl)cc(-c2c[nH]c3ccccc23)n2cc(CNC3CCCCC3)nc12`, for which the half-maximal inhibitory concentration (IC50) (as a rule, the concentration that inhibits the measured activity by half) amounted to 4880 nM.
The compound `COc1ccc(-c2cc(-c3ccc(F)cc3)n3c(CN4CCN(C)CC4)cnc3c2C#N)c(OC)c1OC` yielded a concentration for half-maximal inhibition (IC50) of 24600 nM.
As to `CCN(CC)Cc1cnc2c(C#N)c(-c3ccc(OC)c(OC)c3OC)cc(-c3ccc(F)cc3)n12`, the IC50 was 6910 nM.
Same read-out and setting: then `CNCc1cn2c(-c3c[nH]c4ccccc34)cc(-c3ccc(F)cc3F)c(C#N)c2n1`, with 16200 nM; and `COc1cc(-c2cc(-c3ccc(F)cc3F)n3c(CN4CCCC4)cnc3c2C#N)cc(OC)c1OC`, with 2930 nM.
The same measure, in the same setting: then `CNCc1cnc2c(C#N)c(-c3ccc(OC)c(OC)c3OC)cc(-c3ccc(F)cc3F)n12`, with 1170 nM; and `CC(C)NCc1cn2c(-c3c[nH]c4ccccc34)cc(-c3ccc(F)cc3F)c(C#N)c2n1`, with 6540 nM.
Same read-out and setting: then `COc1ccc(-c2cc(-c3ccc(F)cc3F)n3c(CN4CCCC4)cnc3c2C#N)c(OC)c1OC`, with 2380 nM; and `N#Cc1c(-c2ccc(F)cc2F)cc(-c2c[nH]c3ccccc23)n2cc(CN3CCCC3)nc12`, with 5040 nM; and `CCNCc1cnc2c(C#N)c(-c3ccc(OC)c(OC)c3OC)cc(-c3ccc(F)cc3F)n12`, with 1320 nM.
For the compound `CNCc1cn2c(-c3c[nH]c4ccccc34)cc(-c3ccc(F)cc3Cl)c(C#N)c2n1`, the IC50 turned out to be 5660 nM.
`CCNCc1cnc2c(C#N)c(-c3ccc(OC)c(OC)c3OC)cc(-c3ccc(F)cc3)n12` yielded a 50% inhibitory concentration (IC50) of 6020 nM.
On the same count and under the same terms, then `CCNCc1cn2c(-c3c[nH]c4ccccc34)cc(-c3ccc(F)cc3F)c(C#N)c2n1`, with 6120 nM.

For another assay, the system named is HT-29. The assay can be described thus: Cytotoxicity against human HT-29 cells after 72 hrs by MTT assay. Format: functional, cell-based. The note with it: HT-29, 72 h. The method in brief:
as §1
With `N#Cc1c(-c2ccc(F)cc2Cl)cc(-c2c[nH]c3ccccc23)n2cc(CNC3CCCCC3)nc12`, inhibition was half-maximal at 20 nM (IC50).
Still for that read-out and setting: then `COc1ccc(-c2cc(-c3ccc(F)cc3)n3c(CN4CCN(C)CC4)cnc3c2C#N)c(OC)c1OC`, with 2040 nM; and `CCN(CC)Cc1cnc2c(C#N)c(-c3ccc(OC)c(OC)c3OC)cc(-c3ccc(F)cc3)n12`, with 3010 nM.
Compound `CNCc1cn2c(-c3c[nH]c4ccccc34)cc(-c3ccc(F)cc3F)c(C#N)c2n1` showed an IC50 of 160 nM.
The same measure, in the same setting: to `COc1cc(-c2cc(-c3ccc(F)cc3F)n3c(CN4CCCC4)cnc3c2C#N)cc(OC)c1OC` belongs 700 nM; to `CNCc1cnc2c(C#N)c(-c3ccc(OC)c(OC)c3OC)cc(-c3ccc(F)cc3F)n12`, 70 nM; to `CC(C)NCc1cn2c(-c3c[nH]c4ccccc34)cc(-c3ccc(F)cc3F)c(C#N)c2n1`, 80 nM.
On the same count and under the same terms, to `COc1ccc(-c2cc(-c3ccc(F)cc3F)n3c(CN4CCCC4)cnc3c2C#N)c(OC)c1OC` belongs 1340 nM.
Still for that read-out and setting: to `N#Cc1c(-c2ccc(F)cc2F)cc(-c2c[nH]c3ccccc23)n2cc(CN3CCCC3)nc12` belongs 40 nM; to `CCNCc1cnc2c(C#N)c(-c3ccc(OC)c(OC)c3OC)cc(-c3ccc(F)cc3F)n12`, 90 nM; to `CNCc1cn2c(-c3c[nH]c4ccccc34)cc(-c3ccc(F)cc3Cl)c(C#N)c2n1`, 120 nM.
`CCNCc1cnc2c(C#N)c(-c3ccc(OC)c(OC)c3OC)cc(-c3ccc(F)cc3)n12` displayed an IC50 of 910 nM.
Same read-out and setting: then `CCNCc1cn2c(-c3c[nH]c4ccccc34)cc(-c3ccc(F)cc3F)c(C#N)c2n1`, with 50 nM.

In the next assay the test system is A549. The assay can be described thus: Cytotoxicity against human A549 cells after 72 hrs by MTT assay. The class given is functional, cell-based. The note with it: A549, 72 h. The method in brief: as §1
`N#Cc1c(-c2ccc(F)cc2Cl)cc(-c2c[nH]c3ccccc23)n2cc(CNC3CCCCC3)nc12`: the half-inhibitory concentration (IC50) was 2530 nM.
On the same count and under the same terms, to `COc1ccc(-c2cc(-c3ccc(F)cc3)n3c(CN4CCN(C)CC4)cnc3c2C#N)c(OC)c1OC` belongs 12400 nM.
On the same count and under the same terms, then `CCN(CC)Cc1cnc2c(C#N)c(-c3ccc(OC)c(OC)c3OC)cc(-c3ccc(F)cc3)n12`, with 1970 nM.
Still for that read-out and setting: then `CNCc1cn2c(-c3c[nH]c4ccccc34)cc(-c3ccc(F)cc3F)c(C#N)c2n1`, with 8900 nM.
The compound `COc1cc(-c2cc(-c3ccc(F)cc3F)n3c(CN4CCCC4)cnc3c2C#N)cc(OC)c1OC` returned an IC50 of 1200 nM.
On the same count and under the same terms, to `CNCc1cnc2c(C#N)c(-c3ccc(OC)c(OC)c3OC)cc(-c3ccc(F)cc3F)n12` belongs 130 nM.
Still for that read-out and setting: to `CC(C)NCc1cn2c(-c3c[nH]c4ccccc34)cc(-c3ccc(F)cc3F)c(C#N)c2n1` belongs 1920 nM; to `COc1ccc(-c2cc(-c3ccc(F)cc3F)n3c(CN4CCCC4)cnc3c2C#N)c(OC)c1OC`, 800 nM.
Turning to `N#Cc1c(-c2ccc(F)cc2F)cc(-c2c[nH]c3ccccc23)n2cc(CN3CCCC3)nc12`, half-maximal inhibition (IC50) was put at 1030 nM.
On the same count and under the same terms, then `CCNCc1cnc2c(C#N)c(-c3ccc(OC)c(OC)c3OC)cc(-c3ccc(F)cc3F)n12`, with 170 nM; and `CNCc1cn2c(-c3c[nH]c4ccccc34)cc(-c3ccc(F)cc3Cl)c(C#N)c2n1`, with 1040 nM.
Still for that read-out and setting: to `CCNCc1cnc2c(C#N)c(-c3ccc(OC)c(OC)c3OC)cc(-c3ccc(F)cc3)n12` belongs 3240 nM; to `CCNCc1cn2c(-c3c[nH]c4ccccc34)cc(-c3ccc(F)cc3F)c(C#N)c2n1`, 920 nM.

In a further assay the test system is NCI-H460. In words: Cytotoxicity against human NCI-H460 cells after 72 hrs by MTT assay. The class given is functional, cell-based. The note with it: NCI-H460, 72 h. In short, it runs like this:
as §1
The compound `N#Cc1c(-c2ccc(F)cc2Cl)cc(-c2c[nH]c3ccccc23)n2cc(CNC3CCCCC3)nc12` registered a half-maximal inhibitory concentration (IC50) of 80 nM.
The compound `COc1ccc(-c2cc(-c3ccc(F)cc3)n3c(CN4CCN(C)CC4)cnc3c2C#N)c(OC)c1OC` returned a 50% inhibitory concentration (IC50) of 3890 nM.
`CCN(CC)Cc1cnc2c(C#N)c(-c3ccc(OC)c(OC)c3OC)cc(-c3ccc(F)cc3)n12` came in with a concentration for half-maximal inhibition (IC50) of 3080 nM.
`CNCc1cn2c(-c3c[nH]c4ccccc34)cc(-c3ccc(F)cc3F)c(C#N)c2n1` registered an IC50 of 200 nM.
For the compound `COc1cc(-c2cc(-c3ccc(F)cc3F)n3c(CN4CCCC4)cnc3c2C#N)cc(OC)c1OC`, the half-inhibitory concentration (IC50) worked out at 130 nM.
Still for that read-out and setting: then `CNCc1cnc2c(C#N)c(-c3ccc(OC)c(OC)c3OC)cc(-c3ccc(F)cc3F)n12`, with 20 nM.
In turn, `CC(C)NCc1cn2c(-c3c[nH]c4ccccc34)cc(-c3ccc(F)cc3F)c(C#N)c2n1` registered a half-inhibitory concentration (IC50) of 180 nM.
Still for that read-out and setting: to `COc1ccc(-c2cc(-c3ccc(F)cc3F)n3c(CN4CCCC4)cnc3c2C#N)c(OC)c1OC` belongs 60 nM; to `N#Cc1c(-c2ccc(F)cc2F)cc(-c2c[nH]c3ccccc23)n2cc(CN3CCCC3)nc12`, 50 nM.
Compound `CCNCc1cnc2c(C#N)c(-c3ccc(OC)c(OC)c3OC)cc(-c3ccc(F)cc3F)n12` had an IC50 of 30 nM.
Same read-out and setting: to `CNCc1cn2c(-c3c[nH]c4ccccc34)cc(-c3ccc(F)cc3Cl)c(C#N)c2n1` belongs 250 nM.
`CCNCc1cnc2c(C#N)c(-c3ccc(OC)c(OC)c3OC)cc(-c3ccc(F)cc3)n12` displayed a concentration for half-maximal inhibition (IC50) of 4540 nM.
`CCNCc1cn2c(-c3c[nH]c4ccccc34)cc(-c3ccc(F)cc3F)c(C#N)c2n1` yielded a half-maximal inhibitory concentration (IC50) of 150 nM.

For the next assay, the system named is MKN-45. In words: Cytotoxicity against human MKN45 cells after 72 hrs by MTT assay. Format: functional, cell-based. The note with it: MKN-45, 72 h. In short, it runs like this:
as §1
`N#Cc1c(-c2ccc(F)cc2Cl)cc(-c2c[nH]c3ccccc23)n2cc(CNC3CCCCC3)nc12` yielded an IC50 of 3680 nM.
The same measure, in the same setting: to `COc1ccc(-c2cc(-c3ccc(F)cc3)n3c(CN4CCN(C)CC4)cnc3c2C#N)c(OC)c1OC` belongs 5480 nM; to `CCN(CC)Cc1cnc2c(C#N)c(-c3ccc(OC)c(OC)c3OC)cc(-c3ccc(F)cc3)n12`, 23400 nM; to `CNCc1cn2c(-c3c[nH]c4ccccc34)cc(-c3ccc(F)cc3F)c(C#N)c2n1`, 18200 nM.
As to `COc1cc(-c2cc(-c3ccc(F)cc3F)n3c(CN4CCCC4)cnc3c2C#N)cc(OC)c1OC`, half-maximal inhibition (IC50) was put at 11600 nM.
On the same count and under the same terms, to `CNCc1cnc2c(C#N)c(-c3ccc(OC)c(OC)c3OC)cc(-c3ccc(F)cc3F)n12` belongs 2700 nM; to `CC(C)NCc1cn2c(-c3c[nH]c4ccccc34)cc(-c3ccc(F)cc3F)c(C#N)c2n1`, 3340 nM; to `COc1ccc(-c2cc(-c3ccc(F)cc3F)n3c(CN4CCCC4)cnc3c2C#N)c(OC)c1OC`, 7260 nM.
Still for that read-out and setting: to `N#Cc1c(-c2ccc(F)cc2F)cc(-c2c[nH]c3ccccc23)n2cc(CN3CCCC3)nc12` belongs 480 nM.
On the same count and under the same terms, to `CCNCc1cnc2c(C#N)c(-c3ccc(OC)c(OC)c3OC)cc(-c3ccc(F)cc3F)n12` belongs 3520 nM; to `CNCc1cn2c(-c3c[nH]c4ccccc34)cc(-c3ccc(F)cc3Cl)c(C#N)c2n1`, 2440 nM; to `CCNCc1cnc2c(C#N)c(-c3ccc(OC)c(OC)c3OC)cc(-c3ccc(F)cc3)n12`, 7880 nM.
Turning to `CCNCc1cn2c(-c3c[nH]c4ccccc34)cc(-c3ccc(F)cc3F)c(C#N)c2n1`, inhibition was half-maximal at 2770 nM (IC50).
